ChEMBL document CHEMBL3865821, “Amino substituted benzimidazo[1,2-a]quinolines: Antiproliferative potency, 3D QSAR study and DNA binding properties” (Eur J Med Chem, 2016)
Activity calls are given as the source filed them. No cut-off for these calls is given here.

Key:
[1] = Antiproliferative activity against human HCT116 cells after 72 hrs by MTT assay; format: functional, cell-based; settings: HCT-116, 72 h
Method in brief: (§1)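 Tumour cells were grown as monolayers in DMEM with 10 % FBS, 2 mM L-glutamine, penicillin and streptomycin at 37 °C under 5 % CO₂. Tenfold dilutions from 10^-8 to 10^-4 M were applied for 72 h, followed by MTT read at 570 nm. IC50 came from linear regression of percentage growth; at least two experiments, quadruplicate points.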

[2] = target: T1, DNA topoisomerase 1 (Homo sapiens) (UniProt P11387); assay: Poison activity at human DNA topoisomerase 1 assessed as increase in intensity of nicked form of DNA at 100 uM using pUC19 supercoiled plasmid DNA as substrate preincubated for 15 mins followed by DNA topoisomerase 1 addition measured after 30 mins by agarose gel electrophoresis
T1 sequence (whole entry): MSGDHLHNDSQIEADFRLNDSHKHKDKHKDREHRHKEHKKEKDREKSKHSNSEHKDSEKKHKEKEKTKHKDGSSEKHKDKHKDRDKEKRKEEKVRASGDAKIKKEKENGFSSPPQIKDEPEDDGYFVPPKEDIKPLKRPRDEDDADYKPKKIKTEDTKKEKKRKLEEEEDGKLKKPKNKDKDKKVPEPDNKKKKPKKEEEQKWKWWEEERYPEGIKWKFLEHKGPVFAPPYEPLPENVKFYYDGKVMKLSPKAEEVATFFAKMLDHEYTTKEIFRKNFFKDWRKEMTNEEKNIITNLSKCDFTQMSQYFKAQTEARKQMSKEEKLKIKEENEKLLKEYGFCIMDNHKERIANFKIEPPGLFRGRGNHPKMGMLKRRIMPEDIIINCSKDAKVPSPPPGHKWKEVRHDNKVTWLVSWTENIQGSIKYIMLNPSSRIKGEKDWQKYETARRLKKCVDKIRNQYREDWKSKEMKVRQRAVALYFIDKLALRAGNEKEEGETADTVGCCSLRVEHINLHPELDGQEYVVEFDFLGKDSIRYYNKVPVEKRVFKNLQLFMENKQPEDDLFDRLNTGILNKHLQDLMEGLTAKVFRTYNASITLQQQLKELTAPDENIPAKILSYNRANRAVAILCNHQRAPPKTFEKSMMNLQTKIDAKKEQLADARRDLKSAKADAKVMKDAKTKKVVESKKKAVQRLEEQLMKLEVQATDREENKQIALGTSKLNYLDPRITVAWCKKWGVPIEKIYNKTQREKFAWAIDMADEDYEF
Method in brief: (§2)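 Supercoiled pUC19 plasmid was treated with human topoisomerase I, alone or with compound, and topoisomers were resolved by agarose gel electrophoresis. Poisoning, seen as nicked plasmid, was assessed on ethidium bromide-containing agarose gels at up to 100 μM compound.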

[3] = Antiproliferative activity against human H460 cells after 72 hrs by MTT assay; format: functional, cell-based; settings: NCI-H460, 72 h
Method in brief: as §1, with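 “CO₂. They were seeded at 3×10^4 cells/mL (HCT 116, H460) or 5×10^4 cells/mL (MCF-7).” for “CO₂.”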

[4] = Binding affinity to duplex calf thymus DNA assessed as change in melting temperature at drug/DNA ratio of 0.5 by spectrophotometric analysis
Method in brief: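 Calf-thymus DNA at 20 μM was heated with or without compound at 10 or 20 μM (drug/base-pair ratio 0.5 or 1) in BPE buffer (6 mM Na₂HPO₄, 2 mM NaH₂PO₄, 1 mM EDTA, pH 7.1). A260 was read every minute from 20 to 100 °C, rising 1 °C per min, and ΔTm was derived.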

[5] = Antiproliferative activity against human MCF7 cells after 72 hrs by MTT assay; format: functional, cell-based; settings: MCF7, 72 h; method in brief: as §1
[6] = Binding affinity to duplex calf thymus DNA assessed as hypsochromic shift at 20 uM by UV/visible spectroscopic analysis
Method in brief: (§3)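 Compound at 20 μM in BPE buffer (pH 7.1) was titrated with calf-thymus DNA at 1–140 μM in a 10 mm quartz cuvette. Spectra were recorded from 240 to 480 nm against a reference cuvette holding DNA at the same concentration.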

[7] = Binding affinity to duplex calf thymus DNA assessed as change in melting temperature at drug/DNA ratio of 0.05 by spectrophotometric analysis
Escherichia coli = assay: Binding affinity to negatively supercoiled pUC19 DNA assessed as DNA intercalation by measuring generation of positively supercoiled DNA up to 50 uM preincubated for 15 mins followed by human DNA topoisomerase 1 addition measured after 30 mins by agarose gel electrophoresis; method in brief: as §2
[8] = Binding affinity to duplex calf thymus DNA assessed as bathochromic shift at 20 uM by UV/visible spectroscopic analysis; method in brief: as §3
[9] = Binding affinity to duplex calf thymus DNA assessed as induction of negative circular dichroic signal at 1 to 60 uM by circular dichroism analysis
Method in brief: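 Calf-thymus DNA at 50 μM was incubated in BPE buffer with or without compound at 1, 5, 10, 20, 30, 40, 50 and 60 μM. CD spectra were recorded from 480 to 230 nm in a 10 mm cell at 20 °C. The compound alone at 60 μM was checked for intrinsic CD.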

[10] = Binding affinity to radiolabeled 265bp DNA (unknown origin) at 0.5 to 50 uM by DNase 1 footprinting analysis
[11] = Binding affinity to duplex calf thymus DNA assessed as change in melting temperature at drug/DNA ratio of 0.1 by spectrophotometric analysis
[12] = Binding affinity to 0.5 to 480 uM of duplex […] (unknown origin) at 0.5 to 540 uM by fluorescence spectroscopic analysis
Method in brief: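 Fluorescent compounds at 10 μM in BPE buffer (pH 7.1) were measured with and without rising calf-thymus DNA. Emission was scanned from 400 to 700 nm. K_sv was taken as the slope of the Stern–Volmer plot F₀/F = 1 + K_sv[ct-DNA].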

[13] = Binding affinity to duplex calf thymus DNA assessed as change in melting temperature at drug/DNA ratio of 0.25 by spectrophotometric analysis
[14] = Antiproliferative activity against human shGFP-fused HMLE cells after 72 hrs by MTT assay; format: cell-based
Method in brief: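 HMLE-shGFP cells were kept in a 1:1 mix of DMEM + 10 % FBS with insulin, hydrocortisone and HuMEC medium at 37 °C, 5 % CO₂. Agents were given as tenfold dilutions from 10^-8 to 10^-4 M for 72 h, then MTT absorbance was read at 570 nm. IC50 was interpolated by linear regression of percentage growth; at least two experiments, each point in quadruplicate.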

ΔTm [4]	Activity [6]	ΔTm [7]	inhibition (Escherichia coli)	Activity [8]	Activity [9]	Activity [10]	ΔTm [11]	Activity [12]	ΔTm [13]	SMILES	IC50 ([1]; read-out: IC50)	IC50 ([1]; read-out: pIC50 (converted))	Activity [2]	IC50 ([3]; read-out: IC50)	IC50 ([3]; read-out: pIC50 (converted))	IC50 ([5]; read-out: IC50)	IC50 ([5]; read-out: pIC50 (converted))	IC50 [14]
0.6 °C										N#Cc1c(N2CCCC2)c2ccc(N3CCCC3)cc2n2c1nc1ccccc12	2 µM	2 µM	Active	12 µM	12 µM	2 µM	2 µM	
	Active	2.1 °C	Active	Active	Active	Active	20.7 °C	Active		C[N+]1(C)CCN(c2ccc3c(N4CC[N+](C)(C)CC4)c(C#N)c4nc5ccccc5n4c3c2)CC1	> 100 µM	> 100 µM		> 100 µM	500 µM	> 100 µM	500 µM	
20.1 °C	Active		Active	Active	Active	Active	5.1 °C	Active	15.9 °C	N#Cc1c(N2CCNCC2)c2ccc(N3CCNCC3)cc2n2c1nc1ccccc12	1.5 µM	1.5 µM		4 µM	4 µM	1 µM	1 µM	2 µM
